The text below walks through data of ChEMBL document CHEMBL1145859, “Tethered dimers as NAD synthetase inhibitors with antibacterial activity” (J Med Chem, 2003).

Experiment [1] concerns Pseudomonas aeruginosa. Briefly: Minimum inhibitory concentration required against Pseudomonas aeruginosa ATCC 27853. In kind it is functional. The gist of the method:
(§1)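 Broth doubling-dilution MIC run in duplicate series from 50 µg/mL (1% DMSO final). Each tube received 0.01 mL of inoculum from a log-phase culture (5–6 h, 37 °C) adjusted to about 5 × 10^8 CFU/mL. Incubation 20 h at 37 ± 2 °C. MIC is the lowest concentration with no visible growth. Viability, sterility and reference-antibiotic controls included.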

In experiment [2] the target is T1, NH(3)-dependent NAD(+) synthetase (Bacillus subtilis (strain 168), UniProt P08164).
T1 sequence (P08164 whole entry): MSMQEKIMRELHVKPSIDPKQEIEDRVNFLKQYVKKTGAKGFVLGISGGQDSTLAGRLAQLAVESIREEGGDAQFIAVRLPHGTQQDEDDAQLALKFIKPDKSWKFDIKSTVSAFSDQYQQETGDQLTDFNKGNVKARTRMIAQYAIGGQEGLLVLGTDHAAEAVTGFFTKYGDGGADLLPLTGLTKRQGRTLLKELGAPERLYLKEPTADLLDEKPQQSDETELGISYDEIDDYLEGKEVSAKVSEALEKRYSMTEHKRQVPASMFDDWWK
Briefly: Inhibitory activity against Bacillus subtilis NAD synthetase. The gist of the method: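 Purified recombinant B. subtilis NAD synthetase (2.0 µg/mL) in coupled assay, pH 8.5: 58.5 mM HEPES, 18.5 mM NH4Cl, 19.5 mM KCl, 9.75 mM MgCl2, 1% EtOH, 0.1 mM NaAD, 0.3% BOG, 40 µg/mL yeast ADH, 0.2 mM ATP, 2.5% DMSO. ATP-started, 10 min, guanidine·HCl stop; NADH read at A340 and fluorescence 460 nm, background-subtracted; IC50 from % inhibition at six concentrations.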

The test system of experiment [3] is Bacillus subtilis. Briefly: Minimum inhibitory concentration required against Bacillus subtilis ATCC 14289. In kind it is functional. An outline of the steps:
as §1

Experiment [4] deals with Staphylococcus aureus. Briefly: Minimum inhibitory concentration required against Staphylococcus aureus ATCC 29213. In kind it is functional. An outline of the steps: as §1
The test system of experiment [5] is Staphylococcus aureus. Briefly: Minimum inhibitory concentration required against Staphylococcus aureus ATCC 33593. In kind it is functional. The gist of the method:
as §1

Experiment [6] concerns Staphylococcus aureus. Briefly: Minimum inhibitory concentration required against Staphylococcus aureus ATCC 33591. In kind it is functional. The gist of the method: as §1
The test system of experiment [7] is Salmonella enteritidis. Briefly: Minimum inhibitory concentration required against Salmonella enteritidis ATCC 13076. Type of experiment: functional, Salmonella enterica subsp. enterica serovar Enteritidis. Particulars: Salmonella enterica. An outline of the steps:
as §1

The subject of experiment [8] is Staphylococcus aureus. Briefly: Minimum inhibitory concentration required against Staphylococcus aureus ATCC 33592. Type of experiment: functional. The gist of the method:
as §1

Experiment [9] has as its system Salmonella enteritidis. Briefly: microbe, parasite or virus in culture. The note with it: Salmonella enterica, ATCC 13076.

Values after ≈ are worked out from the molar mass of the structure shown. A value given as a limit tells only on which side of the number the result lay.

The IC50 is the concentration that gives 50% inhibition.

The molecule GENTAMICIN showed an MIC in [1] of 2 µM.

Turning to `COc1ccc2c(ccn2CCCCCCCOC(=O)c2ccc[n+](C)c2)c1`, the concentration for half-maximal inhibition (IC50) in experiment [2] was 24 µM. This lies in the double-digit micromolar range. Turning to `CO[C@H]1/C=C/O[C@@]2(C)Oc3c(C)c(O)c4c(O)c(c(/C=N/N5CCN(C)CC5)c(O)c4c3C2=O)NC(=O)/C(C)=C\C=C\[C@H](C)[C@H](O)[C@@H](C)[C@@H](O)[C@@H](C)[C@H](OC(C)=O)[C@@H]1C` [RIFAMPIN], the IC50 in experiment [2] is above 1 µM. In addition, the MIC in [3] is 1 µM (≈ 0.823 µg/mL).

`C[n+]1cccc(C(=O)OCCCCCCn2ccc3cc([N+](=O)[O-])ccc32)c1` showed an IC50 in experiment [2] of 500 µM.

As to `C[n+]1cccc(C(=O)OCCOCCOCCn2ccc3cc(OCc4ccccc4)ccc32)c1`, the MIC in experiment [4] and in experiment [3] was above 50 µM each time. Besides, the IC50 in experiment [2] is above 200 µM. With `C[n+]1cccc(C(=O)OCCCCCCCCn2ccc3cc(OCc4ccccc4)ccc32)c1`, the MIC in [4] turned out to be 1.5 µM; in [5], 3.1 µM; in [6] it was 12.5 µM; in experiment [1], 50 µM; in [7], 50 µM; in experiment [3], 6.2 µM. Besides, the MIC in experiment [8] turned out to be 6.2 µM. In the case of `COC(=O)c1cc2cc(OCc3ccccc3)ccc2n1CCCCCCCCOC(=O)c1cc[n+](C)cc1`, the MIC in experiment [4] was 6.2 µM; in [1], above 50 µM; in [7], above 50 µM; in experiment [3] it was 12.5 µM. Also, in [2], half-maximal inhibition (IC50) required 10 µM. `C[n+]1cccc(C(=O)OCCCCCCCn2ccc3ccccc32)c1` returned a half-maximal inhibitory concentration (IC50) in experiment [2] of 95 µM. In experiment [2], `COC(=O)c1cc2cc(OCc3ccccc3)ccc2n1CCCCCCCCCOC(=O)c1ccc[n+](C)c1` displayed an IC50 of 27 µM.

In experiment [2], `COC(=O)c1cc2cc(OCc3ccccc3)ccc2n1CCCCCCCCOC(=O)Cc1ccc([N+](C)(C)C)cc1` showed an IC50 of 20 µM. In the case of `O=C(OCCn1ccc2cc([N+](=O)[O-])ccc21)c1cccnc1`, the IC50 in experiment [2] is above 1000 µM.

As for `COC(=O)c1cc2ccccc2n1CCCCCCCCOC(=O)Cc1ccc([N+](C)(C)C)cc1`, the MIC in experiment [4] was 3.1 µM; in experiment [1], above 50 µM; in experiment [7] it was above 50 µM; in [3], 6.2 µM. Moreover, the half-maximal inhibitory concentration (IC50) in experiment [2] worked out at 14 µM. The molecule `COC(=O)c1cc2ccccc2n1CCCCCCCCOC(=O)c1cc[n+](C)cc1` registered a 50% inhibitory concentration (IC50) in experiment [2] of 44 µM. Same read-out and setting: for `COC(=O)c1cc2cc(OCc3ccccc3)ccc2n1CCCCCCOC(=O)c1ccc[n+](C)c1` the value was 37 µM; for `O=C(OCCCCCCCCn1ccc2cc([N+](=O)[O-])ccc21)c1cccnc1`, above 1000 µM. Same read-out and setting: for `O=C(OCCCCCCCCn1ccc2cc(O)ccc21)c1cccnc1` the value was above 200 µM. Turning to `COc1cc(Cc2cnc(N)nc2N)cc(OC)c1OC` [TRIMETHOPRIM], the IC50 in experiment [2] is above 1 µM. The molecule further gave an MIC in experiment [9] of 0.5 µM (≈ 0.145 µg/mL). Turning to `C[N+](C)(C)c1ccc(CC(=O)OCCCCCn2ccc3cc(OCc4ccccc4)ccc32)cc1`, in experiment [2], 60 µM corresponded to half-maximal inhibition (IC50). Same read-out and setting: for `COC(=O)c1cc2ccccc2n1CCCCCCCCCOC(=O)c1ccc[n+](C)c1` the value was 34 µM; for `C[N+](C)(C)c1ccc(CC(=O)OCCCCCCCCCn2ccc3ccccc32)cc1`, 54 µM; for `C[N+](C)(C)c1ccc(CC(=O)OCCCCCCn2ccc3cc(OCc4ccccc4)ccc32)cc1`, 69 µM. The same measure, in the same setting: to `C[n+]1cccc(C(=O)OCCCCn2ccc3cc([N+](=O)[O-])ccc32)c1` belongs above 1000 µM. As for `COC(=O)c1cc2cc(OCc3ccccc3)ccc2n1CCCCCCCCCOC(=O)Cc1ccc([N+](C)(C)C)cc1`, the MIC in experiment [4] came out at 6.2 µM; in [3], 1.5 µM. The same molecule showed a concentration for half-maximal inhibition (IC50) in [2] of 18 µM.

For `COC(=O)c1cc2ccccc2n1CCCCCCOC(=O)Cc1ccc([N+](C)(C)C)cc1`, half-maximal inhibition in experiment [2] (IC50) was put at 24 µM.

The molecule `C[n+]1cccc(C(=O)OCCn2ccc3cc([N+](=O)[O-])ccc32)c1` gave an IC50 in experiment [2] above 1000 µM. Consider `COC(=O)c1cc2cc(OCc3ccccc3)ccc2n1CCCCCCCOC(=O)Cc1ccc([N+](C)(C)C)cc1`, for which the MIC in experiment [4] is 1.5 µM; in [5], 3.1 µM; in experiment [6], 6.2 µM; in experiment [1], above 50 µM; in experiment [7] it was above 50 µM; in experiment [3], 1.5 µM. Besides, the MIC in [8] turned out to be 3.1 µM. The same molecule registered an IC50 in [2] of 9 µM.

For the molecule `C[N+](C)(C)c1ccc(CC(=O)OCCCCCCCCn2ccc3cc(OCc4ccccc4)ccc32)cc1`, the MIC in experiment [4] was 3.1 µM; in [1] it was above 50 µM; in experiment [7] it was above 50 µM; in [3], 1.5 µM. Also, in experiment [2], half-maximal inhibition (IC50) was put at 20 µM.

In experiment [2], `O=C(OCCCn1ccc2cc([N+](=O)[O-])ccc21)c1cccnc1` gave an IC50 above 1000 µM.

`C[n+]1cccc(C(=O)OCCCCCCn2ccc3cc(OCc4ccccc4)ccc32)c1`: in experiment [2], the half-maximal inhibitory concentration (IC50) turned out to be 29 µM. On the same count and under the same terms, for `O=C(OCCCCCCn1ccc2cc([N+](=O)[O-])ccc21)c1cccnc1` the value was above 1000 µM.

Regarding `C[n+]1cccc(C(=O)OCCCn2ccc3cc([N+](=O)[O-])ccc32)c1`, the concentration for half-maximal inhibition (IC50) in experiment [2] is above 1000 µM. `C[N+](C)(C)c1ccc(CC(=O)OCCCCn2ccc3cc(OCc4ccccc4)ccc32)cc1` came in with a concentration for half-maximal inhibition (IC50) in experiment [2] of 84 µM. That is a double-digit micromolar value.

For the molecule `O=C(OCCCCCn1ccc2cc([N+](=O)[O-])ccc21)c1cccnc1`, in [2], the 50% inhibitory concentration (IC50) was above 1000 µM. On the same count and under the same terms, to `C[N+](C)(C)c1ccc(CC(=O)OCCCCCCCCn2ccc3ccccc32)cc1` belongs 63 µM. On the same count and under the same terms, to `COC(=O)c1cc2cc(OCc3ccccc3)ccc2n1CCCCCCOC(=O)Cc1ccc([N+](C)(C)C)cc1` belongs 12 µM.

In the case of `COc1cccc(OC)c1C(=O)N[C@@H]1C(=O)N2[C@@H]1SC(C)(C)[C@@H]2C(=O)O`, the MIC in [4] worked out at 1 µM (≈ 0.38 µg/mL); in [5], 32 µM (≈ 12.2 µg/mL); in experiment [6], 32 µM (≈ 12.2 µg/mL); in experiment [8], 32 µM (≈ 12.2 µg/mL). Further, in [2], the 50% inhibitory concentration (IC50) is above 1 µM. In the case of `C[N+](C)(C)c1ccc(CC(=O)OCCCCCCn2ccc3cc([N+](=O)[O-])ccc32)cc1`, in experiment [2], the half-maximal inhibitory concentration (IC50) was 84 µM. That is a double-digit micromolar value. On to `COC(=O)c1cc2ccccc2n1CCCCCCCOC(=O)Cc1ccc([N+](C)(C)C)cc1`, for which the MIC in [4] is 12.5 µM; in [1], above 50 µM; in experiment [7], above 50 µM; in [3] it was 1.5 µM. The molecule further displayed a half-maximal inhibitory concentration (IC50) in experiment [2] of 19 µM. In [2], `C[n+]1cccc(C(=O)OCCCCCCCCCn2ccc3ccccc32)c1` had an IC50 of 48 µM. That is a double-digit micromolar value. On to `O=C(OCCCCCCCn1ccc2cc([N+](=O)[O-])ccc21)c1cccnc1`, for which the IC50 in [2] was above 1000 µM. As to `COC(=O)c1cc2cc(OCc3ccccc3)ccc2n1CCCCCCCOC(=O)c1ccc[n+](C)c1`, the MIC was 3.1 µM in experiment [4], above 50 µM in experiment [1], above 50 µM in [7] and 6.2 µM in experiment [3]. It took 18 µM to reach half-maximal inhibition in [2] (IC50). Regarding `C[N+](C)(C)c1ccc(CC(=O)OCCCCCn2ccc3cc([N+](=O)[O-])ccc32)cc1`, the IC50 in experiment [2] was determined as 70 µM. Still for that read-out and setting: to `C[N+](C)(C)c1ccc(CC(=O)OCCCCn2ccc3cc([N+](=O)[O-])ccc32)cc1` belongs 89 µM; to `COC(=O)c1cc2ccccc2n1CCCCCCCOC(=O)c1ccc[n+](C)c1`, 34 µM. Take `C[N+](C)(C)c1ccc(CC(=O)OCCCCCCCCCn2ccc3cc([N+](=O)[O-])ccc32)cc1`: the IC50 in experiment [2] came out at 24 µM. The same measure, in the same setting: to `C[n+]1cccc(C(=O)OCCCCCn2ccc3cc(OCc4ccccc4)ccc32)c1` belongs 94 µM.

With `C[n+]1cccc(C(=O)OCCCCCn2ccc3cc([N+](=O)[O-])ccc32)c1`, in experiment [2], the 50% inhibitory concentration (IC50) came out at 1000 µM. On the same count and under the same terms, to `O=C(OCCCCn1ccc2cc([N+](=O)[O-])ccc21)c1cccnc1` belongs above 1000 µM.
